Screening data as filed in PubChem BioAssay.
TRPC6 inh: mouse TRPC6 channel inhibitors, primary screen, cell-based, HEK293, membrane potential dye; AID 2553, 2010; Short transient receptor potential channel 6 (Mus musculus), Q61143; B-score at 10 µM; actives 1.1% (n = 310,000); ACh-evoked depolarization; stronger effect = lower value;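 active = B-score under library mean minus 3 SD, initial fluorescence not abnormally high, positive integrated signal ratio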;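 note: B-score derived from integrated fluorescence ratio over the kinetic read; more negative B-score means stronger inhibition of depolarization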
TRPC4 agonist: activators of mouse TRPC4 channel, primary screen, Fluo4 calcium, HEK293 TRPC4beta/mu-opioid cells; Short transient receptor potential channel 4 (Mus musculus), Q9QUQ5; Fluo4 calcium fluorescence; stronger effect = higher value; B-score at 10 µM; actives 0.49% (n = 310,000); AID 2237, 2010;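 active = B-score above 5 SD of library B-scores, and initial fluorescence ratio not above library mean plus 5 SD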;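 note: positive B-score marks a calcium rise read as TRPC4 activation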
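Assay system: HEK293 stable line with TRPC4beta plus mu-opioid receptor; schedule: 45 min room-temperature Fluo4 loading, 110 s read; technique: kinetic Fluo4 calcium fluorescence; evaluation: integrated baseline-normalised fluorescence ratio, converted to per-well B score; controls: buffer (low) and maximal DAMGO (high)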
TRPC4 inh: inhibitors of mouse TRPC4 channel, primary screen, Fluo4 calcium, HEK293 TRPC4beta/mu-opioid cells. Short transient receptor potential channel 4 (Mus musculus), Q9QUQ5. DAMGO-evoked Fluo4 calcium flux; stronger effect = lower value. B-score at 10 µM. actives 0.39% (n = 300,000). AID 2247, 2010;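 active = B-score over 3 SD under the library average, no early fluorescence shift, positive overall ratio signal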
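Assay system: HEK293 cells with stable TRPC4beta plus mu-opioid receptor expression. Dosing: single dose. Measured by: Fluo4 Ca2+ flux fluorescence. Also added: DAMGO in two steps, submaximal then maximal. Read-out: B score from integrated Fluo4 fluorescence ratio.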
TRPC4 PAM: positive allosteric modulators of TRPC4, primary screen, cell-based, mouse TRPC4beta, HEK293 mu-opioid, Fluo-4 calcium | AID 2227, 2009 | DAMGO EC20, Fluo-4 Ca2+ flux; stronger effect = higher value | actives 0.42% (n = 310,000) | Short transient receptor potential channel 4 (Mus musculus), Q9QUQ5 | B-score at 10 µM;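 active = B-score of calcium response area above 5 SD of library B-scores, with initial fluorescence ratio within 5 SD of library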
TRPC6 act: mouse TRPC6 channel activators, primary screen, cell-based, HEK293, membrane potential dye; Short transient receptor potential channel 6 (Mus musculus), Q61143; HEK293-TRPC6 membrane potential dye fluorescence; stronger effect = higher value; B-score at 10 µM; actives 0.13% (n = 310,000);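 active = B-score of the integrated fluorescence ratio above library mean plus 3 SD, and starting fluorescence ratio within library mean plus 5 SD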;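 note: higher score means more depolarization so channel activation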
Numbers stand for hits; i = inactive; nt = no result given. This is a sample that favours compounds with a hit; in the whole collection about 2.3% have one here.

SMILES | TRPC6 inh | TRPC4 agonist | TRPC4 inh | TRPC4 PAM | TRPC6 act
CS(=O)(=O)N1CCN(c2ccccc2NC(=O)CSc2ccc(Cl)cc2)CC1 | i | i | i | 10 | i
Cc1c(OCC(=O)NC2CCN(Cc3ccccc3)CC2)ccc2c3c(c(=O)oc12)CCC3 | i | i | i | 11 | i
COCCNCC(=O)N1c2ccccc2Sc2ccccc21 | i | i | i | i | i
O=c1cnn(-c2ccccc2)c(-c2ccccc2)c1 | i | i | nt | i | i
S=C(NCc1ccc(Cl)cc1)N1CCN(c2ccccn2)CC1 | i | i | i | i | i
CN(C)CCCN(C(=O)c1ccc(S(=O)(=O)N(C)C)cc1)c1nc2ccc(F)cc2s1 | i | 49 | -5 | i | i
O=[N+]([O-])c1cc(C(F)(F)F)ccc1NC1CCN(Cc2ccccc2)CC1 | i | i | i | i | i
Fc1ccc(-c2nn(-c3ccccc3)cc2CNCc2ccccc2)cc1 | i | 96 | i | i | i
CC(=O)NCCc1nc2cc(NC(=O)COc3ccc(C)cc3)ccc2n1C | i | i | i | i | i
CCCCN(C)CCNC(=O)CCn1nc(-c2ccc(Cl)cc2)ccc1=O | i | 64 | i | 11 | i
CC1(C(=O)OCC(=O)Nc2nc(-c3ccc(F)c(F)c3)cs2)CC1(Cl)Cl (stereo not given) | i | i | i | i | i
COc1ccc(CCNC(=O)C(=O)NCC2OCCN2S(=O)(=O)c2ccc(Cl)cc2)cc1OC (stereo not given) | i | i | i | i | i
O=C(COC(=O)/C=C/c1ccc(C(F)(F)F)cc1)NC1CCS(=O)(=O)C1 (stereo not given) | i | i | i | i | i
CC1(c2ccc([N+](=O)[O-])cc2)NC(=O)NC1=O (stereo not given) | i | i | i | i | i
COc1ccc(/C=C\c2cc(OC)c(OC)cc2CC[N+](C)(C)C)cc1OC | -7.7 | i | i | i | i
COc1cc(/C=C/C(=O)OCC(=O)Nc2c(C)n(C)n(-c3ccccc3)c2=O)ccc1OCC#N | i | 125 | i | i | i
Cc1cccc(C)c1OCC(O)CN (stereo not given) | i | 163 | i | i | i
COc1ccc(C(CNC(=O)c2cc(SC)ccc2Cl)N(C)C)cc1 (stereo not given) | i | 118 | i | i | i
CC(C)Cc1csc(NC(=O)c2ccccc2Cl)c1C(=O)O | i | i | i | i | i
CC(OC(=O)c1cc(-c2cccnc2)nc2ccccc12)C(=O)Nc1ccc2ccccc2c1 (stereo not given) | i | i | i | i | i
Cc1cccc(C(=O)NC(=S)NNC(=O)COc2c(C)cccc2C)c1 | i | 102 | i | i | i
CCOC(=O)C1Cc2ccccc2CN1 (stereo not given) | i | i | i | i | i
O=C(c1ccc(COc2ccccc2Br)cc1)N1CCCCCC1 | i | i | i | 12 | i
Cc1ccc(/C=C/C(=O)NC2CCCCCCC2)o1 | i | i | i | 27 | i
CC(NCCC1(Cc2ccccc2Cl)CCOC(C)(C)C1)c1cccs1 (stereo not given) | i | 68 | i | i | i
SMILES | TRPC6 inh | TRPC4 agonist | TRPC4 inh | TRPC4 PAM | TRPC6 act
CN(C)CCCN(C(=O)c1ccc(S(=O)(=O)N2CCc3ccccc3C2)cc1)c1nc2ccc(F)cc2s1 | i | 111 | i | i | i
CCn1c(NC(=O)c2ccccc2)nc2ccccc21 | i | i | i | i | i
CC(C)n1cc(C(=O)N2CCCC(N3CCN(c4cccc(Cl)c4)CC3)C2)cn1 (stereo not given) | i | i | i | i | i
Cc1cc(-c2ccc(C)c(S(=O)(=O)N3CCN(C(=O)c4ccco4)CC3)c2)on1 | i | i | i | 45 | i
Cc1cc(C)c2c(=O)n(CC(=O)Nc3cccc(Cl)c3C)sc2n1 | i | i | i | 16 | i
C=CCc1ccccc1OCC(CN1CCCCC1)OC(C)=O (stereo not given) | i | i | -6 | i | i
CCCCOc1ccc(CC2CCC(=O)NC2=O)cc1 (stereo not given) | i | i | i | i | i
O=S(=O)(Nc1cccc(CCc2ccccn2)c1)c1cc(Cl)ccc1Cl | i | i | i | 13 | i
O=c1c(N=Nc2ccc(O)cc2)c(-c2ccccc2)[nH]n1-c1ccc([N+](=O)[O-])cc1 | i | i | i | i | i
Cc1ccc(N/C(N)=N/c2nc3c(c(=O)[nH]2)CCCC3)c(C)c1 | i | i | i | i | i
CCCCn1c(N)c(N(CCOC)C(=O)c2ccc(Cl)c(S(=O)(=O)N3CCCCC3)c2)c(=O)[nH]c1=O | i | i | i | i | i
Cc1ccc(/C=N/NC(=O)NC2CCCCC2)o1 | i | i | i | 72 | i
CCN(CC)CCN(C(=O)c1ccccc1OC)c1nc2ccc(F)cc2s1 | i | i | -6 | i | i
OCCC1CN(Cc2ccc(F)cc2)CCN1CCc1ccccc1 (stereo not given) | i | i | i | i | i
Cc1ccc(CCNC(=O)C2CCC(=O)N(Cc3ccccc3F)C2)o1 (stereo not given) | i | i | i | i | i
N#Cc1c2n(c(=S)n(-c3ccc(OC(F)F)cc3)c1=O)CCCCC2 | i | i | i | 13 | i
Cc1nn(-c2ccccc2)c2sc(C(=O)OCc3nnc(-c4ccccc4)o3)cc12 | i | i | i | i | i
Cc1ccc2[nH]c(C(=O)NCCN3CCCC3)cc2c1 | i | 56 | i | i | i
CN(CC(=O)Nc1c(Cl)cccc1Cl)C(=O)CC1Sc2ccccc2NC1=O (stereo not given) | i | i | -6 | i | i
CCC(c1nnnn1C(C)(C)C)N(Cc1ccco1)Cc1cc2cccc(C)c2[nH]c1=O (stereo not given) | i | i | i | i | i
N#C/C(=C\c1ccc(N2CCOCC2)o1)C(=O)NC1CCCCC1 | i | i | i | i | i
COc1ccc(-c2csc(N(CCCN(C)C)C(=O)c3cccs3)n2)cc1 | i | 56 | i | i | i
COc1ccccc1CNC(=O)CN(C)S(=O)(=O)c1ccc2c(c1)c(=O)n(C)c(=O)n2C | i | i | i | i | i
COc1ccc2[nH]c(=O)c(CN(C(=O)c3ccco3)C3CCCCC3)cc2c1 | i | i | i | 10 | i
O=C(NC1CCCCC1)C(c1ccco1)N(C(=O)c1csnn1)c1cccc(Cl)c1 (stereo not given) | i | i | i | i | i
COc1ccc(/C=C/CN2CCC(Oc3ccc(C(=O)N4CCCCC4)cc3)CC2)cc1 | i | i | i | i | i
O=C(Cc1ccccc1)NC(NC(=O)Cc1ccccc1)c1cccc([N+](=O)[O-])c1 | i | i | i | i | i
CCCCn1nnnc1SCC(=O)c1cc(Cl)ccc1OC | i | i | i | i | i
c1ccc(CN2CCN(c3nc4ccccc4s3)CC2)cc1 | i | i | i | 17 | i
COc1ccc(N/C(C)=C2/C(=O)C(=O)N(CCO)C2c2ccc(Br)cc2)cc1 (stereo not given) | i | 123 | i | 43 | i
